# Assay results: ChEMBL document CHEMBL1135915, “Structure-activity relationships in 1,4-benzodioxan-related compounds. 7. Selectivity of 4-phenylchroman analogues for alpha(1)-adrenoreceptor subtypes” (J Med Chem, 2002)
# What was measured:
# [1] = molecular target: T1, Alpha-1D adrenergic receptor (Rattus norvegicus, UniProt P23944); test: Antagonistic affinity tested against isolated Rat Thoracic Aorta Alpha-1D adrenergic receptor; assay type: functional, tissue-based; conditions: read-out: pA2 (converted)
# T1 sequence (P23944 whole entry): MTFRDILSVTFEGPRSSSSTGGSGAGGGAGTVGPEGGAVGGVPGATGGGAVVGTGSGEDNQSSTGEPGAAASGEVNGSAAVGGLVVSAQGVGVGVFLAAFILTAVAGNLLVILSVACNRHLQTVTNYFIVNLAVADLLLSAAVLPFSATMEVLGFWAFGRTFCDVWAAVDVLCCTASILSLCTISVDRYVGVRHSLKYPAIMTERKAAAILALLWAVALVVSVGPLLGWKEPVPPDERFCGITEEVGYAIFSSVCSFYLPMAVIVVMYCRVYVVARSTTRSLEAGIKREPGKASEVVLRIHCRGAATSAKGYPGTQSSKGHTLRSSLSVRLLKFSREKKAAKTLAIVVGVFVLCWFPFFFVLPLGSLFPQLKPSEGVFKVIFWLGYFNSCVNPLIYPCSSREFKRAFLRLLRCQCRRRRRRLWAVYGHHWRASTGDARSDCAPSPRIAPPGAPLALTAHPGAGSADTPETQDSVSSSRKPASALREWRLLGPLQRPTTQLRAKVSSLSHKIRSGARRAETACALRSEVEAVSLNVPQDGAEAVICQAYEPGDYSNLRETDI
# [2] = molecular target: T2, Alpha-1A adrenergic receptor (Rattus norvegicus, UniProt P43140); test: Antagonistic affinity tested against isolated Rat Prostate Alpha-1A adrenergic receptor; assay type: functional; conditions: read-out: pA2 (converted)
# T2 sequence (P43140 whole entry): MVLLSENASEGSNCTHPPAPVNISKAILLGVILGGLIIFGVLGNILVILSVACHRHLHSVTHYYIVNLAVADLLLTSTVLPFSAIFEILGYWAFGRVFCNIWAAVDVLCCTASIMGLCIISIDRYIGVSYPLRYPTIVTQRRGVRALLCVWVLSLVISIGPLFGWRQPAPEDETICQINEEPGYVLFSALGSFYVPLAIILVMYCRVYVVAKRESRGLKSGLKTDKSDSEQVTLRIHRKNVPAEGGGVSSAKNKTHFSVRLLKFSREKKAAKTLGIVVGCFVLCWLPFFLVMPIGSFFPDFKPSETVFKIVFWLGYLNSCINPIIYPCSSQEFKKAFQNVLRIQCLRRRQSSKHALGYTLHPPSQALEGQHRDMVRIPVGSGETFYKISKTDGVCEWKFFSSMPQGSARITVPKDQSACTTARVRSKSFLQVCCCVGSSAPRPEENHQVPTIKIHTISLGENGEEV
# Method in brief: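 Prostate strips from male Wistar rats (275-300 g), 2 g tension in modified Krebs at 37 °C, 95% O2/5% CO2, pH 7.4, primed with 1.0 µM (-)-noradrenaline. After 90 min wash, a cumulative noradrenaline curve was run, then a second after 30 min antagonist equilibration. Single antagonist concentration in the range 0.01-1 µM; pKB by van Rossum.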
# [3] = molecular target: T2, Alpha-1A adrenergic receptor; test: Antagonistic affinity tested against isolated Rat Prostatic Vas Deferens Alpha-1A adrenergic receptor; assay type: functional, tissue-based; conditions: read-out: pA2 (converted)
# [4] = molecular target: T3, Alpha-1B adrenergic receptor (Rattus norvegicus, UniProt P15823); test: Antagonistic affinity tested against isolated Rat Spleen Alpha-1B adrenergic receptor; assay type: functional; conditions: read-out: pA2 (converted)
# T3 sequence (P15823 whole entry): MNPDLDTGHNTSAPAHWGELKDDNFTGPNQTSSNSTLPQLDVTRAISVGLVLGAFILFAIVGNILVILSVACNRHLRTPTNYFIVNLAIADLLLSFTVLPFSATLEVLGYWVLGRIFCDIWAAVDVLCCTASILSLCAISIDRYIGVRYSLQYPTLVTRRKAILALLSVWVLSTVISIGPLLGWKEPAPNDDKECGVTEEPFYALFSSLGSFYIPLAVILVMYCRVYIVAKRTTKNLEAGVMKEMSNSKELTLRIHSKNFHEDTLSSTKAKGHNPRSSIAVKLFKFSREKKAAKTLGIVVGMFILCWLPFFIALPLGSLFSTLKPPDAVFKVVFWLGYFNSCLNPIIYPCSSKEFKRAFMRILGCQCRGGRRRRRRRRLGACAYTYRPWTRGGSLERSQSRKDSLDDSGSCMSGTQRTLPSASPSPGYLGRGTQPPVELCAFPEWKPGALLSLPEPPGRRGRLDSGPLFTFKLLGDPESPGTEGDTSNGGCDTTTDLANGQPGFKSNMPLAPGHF
# Method in brief: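 Rat spleen strips, 1 g resting tension, in Krebs with 4.0 µM propranolol and 0.01 mM K2EDTA, equilibrated 2 h. Cumulative isometric (-)-phenylephrine curves at 30 min intervals; the second served as control.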
# [5] = molecular target: T4, Alpha-1D adrenergic receptor (Homo sapiens, UniProt P25100); test: Affinity constant on CHO cells expressing Human recombinant Alpha-1D adrenergic receptor; assay type: cell-based
# T4 sequence (P25100 whole entry): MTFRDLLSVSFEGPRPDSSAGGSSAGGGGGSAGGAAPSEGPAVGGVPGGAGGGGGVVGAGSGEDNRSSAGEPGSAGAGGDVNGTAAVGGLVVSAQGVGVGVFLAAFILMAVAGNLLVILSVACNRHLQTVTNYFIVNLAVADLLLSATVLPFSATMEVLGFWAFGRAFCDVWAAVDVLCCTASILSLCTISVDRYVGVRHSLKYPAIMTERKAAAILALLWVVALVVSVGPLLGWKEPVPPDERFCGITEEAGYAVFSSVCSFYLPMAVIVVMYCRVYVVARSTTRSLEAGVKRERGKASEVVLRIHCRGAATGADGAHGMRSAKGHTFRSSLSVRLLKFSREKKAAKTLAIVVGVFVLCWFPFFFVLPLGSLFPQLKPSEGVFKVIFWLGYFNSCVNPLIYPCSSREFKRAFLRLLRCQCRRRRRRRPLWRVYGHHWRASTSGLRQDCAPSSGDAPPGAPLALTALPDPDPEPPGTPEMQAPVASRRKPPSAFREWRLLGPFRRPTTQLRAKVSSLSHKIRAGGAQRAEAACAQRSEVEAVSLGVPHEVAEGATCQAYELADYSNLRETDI
# [6] = molecular target: T5, Alpha-1B adrenergic receptor (Homo sapiens, UniProt P35368); test: Affinity constant on CHO cells expressing Human recombinant Alpha-1B adrenergic receptor; assay type: cell-based
# T5 sequence (P35368 whole entry): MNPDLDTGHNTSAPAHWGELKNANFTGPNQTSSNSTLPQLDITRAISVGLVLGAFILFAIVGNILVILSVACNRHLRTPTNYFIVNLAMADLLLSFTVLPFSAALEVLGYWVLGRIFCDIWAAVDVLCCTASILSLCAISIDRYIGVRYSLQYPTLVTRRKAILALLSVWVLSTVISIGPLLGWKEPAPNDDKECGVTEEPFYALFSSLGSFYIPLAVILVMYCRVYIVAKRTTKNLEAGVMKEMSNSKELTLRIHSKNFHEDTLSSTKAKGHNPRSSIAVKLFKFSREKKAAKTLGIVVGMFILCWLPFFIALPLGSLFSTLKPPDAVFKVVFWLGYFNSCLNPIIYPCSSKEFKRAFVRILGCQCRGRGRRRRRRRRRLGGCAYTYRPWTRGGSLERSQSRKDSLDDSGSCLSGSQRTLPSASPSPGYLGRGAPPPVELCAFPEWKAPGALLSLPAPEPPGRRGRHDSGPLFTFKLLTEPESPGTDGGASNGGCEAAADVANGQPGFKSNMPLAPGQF
# [7] = molecular target: T6, Alpha-1A adrenergic receptor (Homo sapiens, UniProt P35348); test: Affinity constant on CHO cells expressing Human recombinant Alpha-1A adrenergic receptor; assay type: cell-based
# T6 sequence (P35348 whole entry): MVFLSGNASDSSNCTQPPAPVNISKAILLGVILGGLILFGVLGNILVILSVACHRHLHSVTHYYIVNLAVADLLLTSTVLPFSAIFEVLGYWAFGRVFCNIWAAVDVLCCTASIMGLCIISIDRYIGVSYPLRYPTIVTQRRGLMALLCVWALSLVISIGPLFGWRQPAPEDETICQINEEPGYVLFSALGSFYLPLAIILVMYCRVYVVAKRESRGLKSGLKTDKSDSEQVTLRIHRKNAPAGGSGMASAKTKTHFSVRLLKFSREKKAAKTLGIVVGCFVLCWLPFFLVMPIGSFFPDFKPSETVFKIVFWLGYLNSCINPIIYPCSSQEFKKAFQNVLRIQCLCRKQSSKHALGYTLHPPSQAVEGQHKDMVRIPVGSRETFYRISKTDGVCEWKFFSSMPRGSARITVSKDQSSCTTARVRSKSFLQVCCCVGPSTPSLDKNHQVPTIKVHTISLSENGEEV
# [8] = molecular target: T7, 5-hydroxytryptamine receptor 1A (Homo sapiens, UniProt P08908); test: Affinity constant on HeLa cells expressing Human recombinant 5-hydroxytryptamine receptor 1A
# T7 sequence (P08908 whole entry): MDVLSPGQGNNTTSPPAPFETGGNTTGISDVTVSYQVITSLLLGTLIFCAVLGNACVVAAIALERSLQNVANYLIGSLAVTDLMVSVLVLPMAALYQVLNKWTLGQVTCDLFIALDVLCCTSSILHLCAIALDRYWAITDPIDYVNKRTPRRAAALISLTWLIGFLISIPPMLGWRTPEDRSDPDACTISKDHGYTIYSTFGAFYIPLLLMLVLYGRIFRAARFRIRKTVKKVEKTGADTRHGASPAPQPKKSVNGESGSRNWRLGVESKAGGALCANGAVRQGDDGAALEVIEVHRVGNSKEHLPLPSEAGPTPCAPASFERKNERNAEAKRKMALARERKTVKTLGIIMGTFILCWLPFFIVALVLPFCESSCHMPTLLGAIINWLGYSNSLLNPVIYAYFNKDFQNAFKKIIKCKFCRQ
Structure (SMILES),Kb [1] [nM],Kb [2] [nM],Kb [3] [nM],Kb [4] [nM],Ki [5] [nM],Ki [6] [nM],Ki [7] [nM],Ki [8] [nM]
COc1cccc(OC)c1OCCNCC1COc2ccccc2O1 (stereo not drawn),1.58,0.537,0.309,–,–,–,–,–
COc1cccc(OC)c1OCCNC[C@@H]1Oc2ccccc2O[C@H]1c1ccccc1,32.4,5.89,5.75,2510,–,–,–,–
COc1cccc(OC)c1OCCNC[C@H]1C[C@H](c2ccccc2)c2ccccc2S1,61.7,107,209,302,22.9,27.5,2.34,10.2
COc1cccc(OC)c1OCCNCC1Cc2ccccc2C(c2ccccc2)C1 (stereo not drawn),91.2,288,178,110,17,12.3,0.513,6.31
COc1cccc(OC)c1OCCNC[C@@H]1C[C@H](c2ccccc2)c2ccccc2O1,0.275,1.12,1.32,28.8,0.0891,0.0398,0.0501,6.46
COc1cccc(OC)c1OCCNCCOc1ccccc1Cc1ccccc1,16.6,33.9,58.9,67.6,3.63,2.82,0.398,10.7
COc1cccc(OC)c1OCCNCC1CC(c2ccccc2)c2ccccc2S1 (stereo not drawn),17.4,4.9,6.17,155,0.437,1.15,0.0891,15.1
COc1cccc(OC)c1OCCNCC1CC(c2ccccc2)c2ccccc2C1=O (stereo not drawn),2,0.347,0.447,26.3,0.182,1.23,0.251,11
COc1ccccc1N1CCN(CCN2C(=O)CC3(CCCC3)CC2=O)CC1 [BMY-7378],–,–,–,33.1,–,708,–,0.372
